Measurements from ChEMBL document CHEMBL1126288, “Pyrimido[1,6-a]benzimidazoles: a new class of DNA gyrase inhibitors” (1992).
Values after ≈ are worked out from the molar mass of the structure shown.

Assays:
Escherichia coli [1] = assay: In vitro for antibacterial activity against Escherichia coli 1346 (Ec(A)); format: functional
Bacillus subtilis = assay: In vitro for antibacterial activity against Bacillus subtilis ATCC 585369; format: functional
Pseudomonas aeruginosa = assay: In vitro for antibacterial activity against Pseudomonas aeruginosa 799/61; format: functional
Escherichia coli [2] = assay: In vitro for antibacterial activity against Escherichia coli B (Ec(B)); format: functional
Klebsiella oxytoca = assay: In vitro for antibacterial activity against Klebsiella oxytoca 1082E; format: functional
Micrococcus luteus = assay: In vitro for antibacterial activity against Micrococcus luteus ATCC 8340; format: functional
Enterobacter cloacae = assay: In vitro for antibacterial activity against Enterobacter cloacae P99; format: functional
Escherichia coli [3] = assay: In vitro for antibacterial activity against Escherichia coli 1527E (Ec(C)); format: functional
[4] = biological target: DNA gyrase (Escherichia coli) (UniProt P0AES6+P0AES4); assay: Inhibitory activity against Escherichia coli DNA gyrase (represented as MNEC); format: protein-complex assay
Summary of the method: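 Supercoiling assay. Gyrase subunits mixed equimolar and reconstituted to A2B2 for 30 min at 25 °C. Compound 0.1–100 µg/mL, 37 °C, 30 min. Read on 0.8% agarose gel; MNEC = highest concentration leaving all DNA fully supercoiled.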

Staphylococcus aureus = assay: In vitro for antibacterial activity against Staphylococcus aureus 887; format: functional
[5] = test system: Staphylococcus haemolyticus; assay: In vitro for antibacterial activity against Staphylococcus haemolyticus 75 (quinolone-resistant); format: functional

SMILES	MIC (Escherichia coli [1]) [µg/mL]	MIC (Bacillus subtilis) [µg/mL]	MIC (Pseudomonas aeruginosa) [µg/mL]	MIC (Escherichia coli [2]) [µg/mL]	MIC (Klebsiella oxytoca) [µg/mL]	MIC (Micrococcus luteus) [µg/mL]	MIC (Enterobacter cloacae) [µg/mL]	MIC (Escherichia coli [3]) [µg/mL]	MNEC [4] [µg/mL]	MIC (Staphylococcus aureus) [µg/mL]	MIC [5] [µg/mL]
CCn1c2cc(N3CCN(C)CC3)c(F)cc2n2c(=O)[nH]c(=O)cc12	16 (≈ 46.3 µM)	16 (≈ 46.3 µM)	> 32	2 (≈ 5.79 µM)	> 32	> 32	16 (≈ 46.3 µM)	32 (≈ 92.7 µM)	2	> 32	–
O=c1cc2n(C3CC3)c3cc(N4CCNCC4)c(F)cc3n2c(=O)[nH]1	2 (≈ 5.82 µM)	8 (≈ 23.3 µM)	32 (≈ 93.2 µM)	0.5 (≈ 1.46 µM)	16 (≈ 46.6 µM)	> 32	8 (≈ 23.3 µM)	8 (≈ 23.3 µM)	0.2	> 32	–
CN1CCN(c2cc3c(cc2F)n2c(=O)[nH]c(=O)cc2n3C2CC2)CC1	2 (≈ 5.6 µM)	4 (≈ 11.2 µM)	32 (≈ 89.5 µM)	0.25 (≈ 0.7 µM)	8 (≈ 22.4 µM)	> 32	4 (≈ 11.2 µM)	2 (≈ 5.6 µM)	1	16 (≈ 44.8 µM)	> 32
CNn1c(=O)cc2n(C3CC3)c3cc(N4CCNCC4)c(F)cc3n2c1=O	1 (≈ 2.69 µM)	8 (≈ 21.5 µM)	32 (≈ 85.9 µM)	0.5 (≈ 1.34 µM)	8 (≈ 21.5 µM)	128 (≈ 344 µM)	4 (≈ 10.7 µM)	8 (≈ 21.5 µM)	0.1	16 (≈ 43 µM)	128 (≈ 344 µM)
CCn1c2cc(N3CCN(C)CC3)c(F)cc2n2c(=O)n(O)c(=O)cc12	2 (≈ 5.53 µM)	8 (≈ 22.1 µM)	2 (≈ 5.53 µM)	1 (≈ 2.77 µM)	4 (≈ 11.1 µM)	16 (≈ 44.3 µM)	2 (≈ 5.53 µM)	4 (≈ 11.1 µM)	1	16 (≈ 44.3 µM)	16 (≈ 44.3 µM)
CCn1c2cc(N3CCN(C)CC3)c(F)cc2n2c(=O)nc(N)cc12	> 32	> 32	> 32	> 32	> 32	> 32	> 32	> 32	> 10	> 32	> 32
O=c1cc2n(C3CC3)c3cc(N4CCNCC4)c(F)cc3n2c(=O)n1O	< 0.25	4 (≈ 11.1 µM)	2 (≈ 5.57 µM)	< 0.25	1 (≈ 2.78 µM)	8 (≈ 22.3 µM)	1 (≈ 2.78 µM)	2 (≈ 5.57 µM)	1	> 64	> 64
CN1CCN(c2c(F)cc3c(=O)c(C(=O)O)cn(CCF)c3c2F)CC1 [FLEROXACIN]	0.12 (≈ 0.325 µM)	0.5 (≈ 1.35 µM)	0.5 (≈ 1.35 µM)	0.06 (≈ 0.162 µM)	0.12 (≈ 0.325 µM)	16 (≈ 43.3 µM)	0.12 (≈ 0.325 µM)	0.06 (≈ 0.162 µM)	–	2 (≈ 5.42 µM)	32 (≈ 86.6 µM)
CCn1cc(C(=O)O)c(=O)c2cc(F)c(N3CCNCC3)cc21 [NORFLOXACIN]	0.12 (≈ 0.376 µM)	1 (≈ 3.13 µM)	1 (≈ 3.13 µM)	0.12 (≈ 0.376 µM)	0.25 (≈ 0.783 µM)	32 (≈ 100 µM)	0.25 (≈ 0.783 µM)	0.12 (≈ 0.376 µM)	–	4 (≈ 12.5 µM)	> 64
CN(C)n1c(=O)cc2n(C3CC3)c3cc(N4CCNCC4)c(F)cc3n2c1=O	8 (≈ 20.7 µM)	4 (≈ 10.4 µM)	64 (≈ 166 µM)	1 (≈ 2.59 µM)	32 (≈ 82.8 µM)	> 128	32 (≈ 82.8 µM)	32 (≈ 82.8 µM)	0.5	16 (≈ 41.4 µM)	> 128
Nn1c(=O)cc2n(C3CC3)c3cc(N4CCNCC4)c(F)cc3n2c1=O	1 (≈ 2.79 µM)	4 (≈ 11.2 µM)	8 (≈ 22.3 µM)	0.25 (≈ 0.698 µM)	4 (≈ 11.2 µM)	> 64	2 (≈ 5.58 µM)	2 (≈ 5.58 µM)	0.2	64 (≈ 179 µM)	> 64
CCn1c2cc(N3CCNCC3)c(F)cc2n2c(=O)n(O)c(=O)cc12	8 (≈ 23 µM)	32 (≈ 92.1 µM)	4 (≈ 11.5 µM)	8 (≈ 23 µM)	16 (≈ 46.1 µM)	32 (≈ 92.1 µM)	8 (≈ 23 µM)	32 (≈ 92.1 µM)	1	> 64	> 64
CN1CCN(c2cc3c(cc2F)n2c(=O)n(O)c(=O)cc2n3C2CC2)CC1	< 0.03	2 (≈ 5.36 µM)	2 (≈ 5.36 µM)	< 0.03	0.25 (≈ 0.67 µM)	32 (≈ 85.7 µM)	0.12 (≈ 0.321 µM)	0.12 (≈ 0.321 µM)	1	4 (≈ 10.7 µM)	32 (≈ 85.7 µM)
CCn1c2cc(N3CCNCC3)c(F)cc2c2c(N)ncnc21	64 (≈ 204 µM)	–	> 128	16 (≈ 50.9 µM)	> 128	–	> 128	> 128	5	> 128	> 128
CCn1c2cc(N3CCNCC3)c(F)cc2n2c(=O)[nH]c(=O)cc12	16 (≈ 48.3 µM)	64 (≈ 193 µM)	> 64	8 (≈ 24.1 µM)	> 64	> 64	64 (≈ 193 µM)	> 64	1	> 64	–
